This note sets out measurements from ChEMBL document CHEMBL3526127, “Absorption, elimination, and metabolism of CS-1036, a novel α-amylase inhibitor in rats and monkeys, and the relationship between gastrointestinal distribution and suppression of glucose absorption” (Drug Metab Dispos, 2013).

In general, AUC(0-inf) refers to the area under the concentration-time curve extrapolated to infinity. One may read the half-life as the time needed for the level to fall by half in the phase considered. Usually bioavailability stands for dose-corrected exposure relative to a reference, in per cent. By AUC(0-t) is commonly meant the area under the concentration-time curve up to a stated or last time point. Broadly, the Cmax is the highest concentration seen after dosing. Broadly, the Tmax is the time from dosing to the highest level. What is called clearance is a measure of how efficiently the substance is removed, as volume per time.

The nature of series [1]: Drug excretion in F344 rat feces at 1 mg/kg, iv administered as single dose after 0 to 168 hrs by scintillation counting method. It is filed as ADME, organism-based. On the set-up: dose 1 mg/kg, route intravenous. Particulars: in vivo. In outline:
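Fasted F344 rats (152–156 g iv via tail vein; 154–159 g oral; n = 4) received [14C]-labelled drug at 1 mg/kg (41.9 µCi/kg). Animals were kept in metabolic cages; urine and feces were collected to 168 h, and expired CO2 was trapped in 2-aminoethanol/2-methoxyethanol (1:1) to 48 h. Samples were counted by liquid scintillation (feces homogenized). Results are % of dose, mean ± S.D.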

Series [2] can be described thus: Drug excretion in cynomolgus monkey feces at 3 mg/kg, iv administered as single dose after 0 to 48 hrs by scintillation counting method. It is filed as ADME, organism-based, Macaca fascicularis. On the set-up: dose 3 mg/kg, route intravenous. Particulars: in vivo. In outline:
(§1)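 Fasted cynomolgus monkeys (n = 4) received [14C]-labelled drug at 3 mg/kg, iv via saphenous vein (191 µCi/kg) or orally by stomach catheter (156.5 µCi/kg). Urine, feces and water cage-wash were collected to 336 h. Samples were counted by liquid scintillation; feces were homogenized in 4-fold water. Results are % of dose, mean ± S.D.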

Series [3] is described as follows: Drug excretion in cynomolgus monkey urine at 3 mg/kg, iv administered as single dose after 0 to 336 hrs by scintillation counting method. In kind it is ADME, organism-based, Macaca fascicularis. On the set-up: dose 3 mg/kg, route intravenous. Particulars: in vivo.
Series [4] in a line: Drug excretion in cynomolgus monkey urine at 3 mg/kg, po administered as single dose after 0 to 48 hrs by scintillation counting method. In kind it is ADME, organism-based, Macaca fascicularis. Further details: dose 3 mg/kg, route oral. To be noted: in vivo.
A short description of series [5]: Drug excretion in cynomolgus monkey feces at 3 mg/kg, po administered as single dose after 0 to 48 hrs by scintillation counting method. On the set-up: dose 3 mg/kg, route oral. Particulars: in vivo. It is filed as ADME, organism-based, Macaca fascicularis. In outline:
as §1

In series [6] the test system is Cynomolgus monkey. Put plainly: Total drug excretion in cynomolgus monkey at 3 mg/kg, po administered as single dose after 0 to 48 hrs by scintillation counting method. In kind it is ADME, organism-based, Macaca fascicularis. Further details: dose 3 mg/kg, route oral. Particulars: in vivo. Summed up:
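Fasted male cynomolgus monkeys (n = 4) were dosed with 14C-labelled drug at 3 mg/kg, iv via saphenous vein (191 µCi/kg) or orally by stomach catheter (156.5 µCi/kg). Urine, feces and cage-wash water were collected to 336 h. Radioactivity was measured by liquid scintillation counting, with feces homogenized in water, and expressed as % of dose.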

The nature of series [7]: Drug excretion in cynomolgus monkey feces at 3 mg/kg, po administered as single dose after 0 to 336 hrs by scintillation counting method. In kind it is ADME, organism-based, Macaca fascicularis. On the set-up: dose 3 mg/kg, route oral. Particulars: in vivo. Summed up:
as §1

A short description of series [8]: Drug metabolism in po dosed monkey urine assessed as 1,4-dideoxy-1,4-imino-D-arabinitol formation by LC-MS/MS method. To be noted: cynomolgus monkey, in vivo.
The nature of series [9]: Drug metabolism in anaerobic culture broth of monkey feces assessed as 1,4-dideoxy-1,4-imino-D-arabinitol formation at 63.5 uCi/ml after 24 hrs at 35 degC by LC-MS/MS method. To be noted: cynomolgus monkey.
Series [10] in a line: AUC (0 to infinity) in cynomolgus monkey at 10 mg/kg, po administered as single dose by LC-MS/MS method. In kind it is ADME, organism-based, Macaca fascicularis. On the set-up: time infinity, dose 10 mg/kg, route oral. To be noted: plasma. In outline: (§2)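 Fasted male F344 rats (146–185 g) or male cynomolgus monkeys (3.48–4.29 kg), n = 4 per dose, given single iv or oral dose of 0.3, 1.0, 3.0 or 10.0 mg/kg; monkeys dosed with 2-week washouts. Blood sampled to 48 h; plasma stored frozen. LC-MS/MS with deuterated internal standard. Noncompartmental analysis: AUClast by trapezoidal rule; AUC0–inf = AUClast + Ctz/terminal rate constant; mean ± S.D.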

The nature of series [11]: Half life in cynomolgus monkey at 3 mg/kg, po administered as single dose by LC-MS/MS method. In kind it is ADME, organism-based, Macaca fascicularis. On the set-up: dose 3 mg/kg, route oral. Particulars: in vivo. In outline:
(§3)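 Male F344 rats (146–185 g) and male cynomolgus monkeys (3.48–4.29 kg), n = 4 each, fasted overnight, received single iv or oral doses of 0.3, 1.0, 3.0 or 10.0 mg/kg. Monkeys had 2-week washouts between doses. Plasma was sampled to 48 h and assayed by LC-MS/MS with deuterated internal standard. Noncompartmental analysis: tmax observed; t1/2 by regression on ≥3 terminal log points; Vss = dose·AUMC/(AUC0–inf)²; Foral = oral/iv AUC0–inf at the same dose.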

Series [12] is described as follows: Oral bioavailability in F344 rat at 1 mg/kg administered as single dose by LC-MS/MS method. It is filed as ADME, organism-based. To be noted: in vivo. Summed up:
as §3

Series [13] is described as follows: AUClast in cynomolgus monkey at 3 mg/kg, iv administered as single dose by LC-MS/MS method. It is filed as ADME, organism-based, Macaca fascicularis. Particulars: plasma. On the set-up: time 0 - last, dose 3 mg/kg, route intravenous. In outline: as §2
Series [14] in a line: Half life in cynomolgus monkey at 1 mg/kg, iv administered as single dose by LC-MS/MS method. On the set-up: dose 1 mg/kg, route intravenous. To be noted: in vivo. In kind it is ADME, organism-based, Macaca fascicularis. Summed up:
as §3

A short description of series [15]: Cmax in F344 rat at 3 mg/kg, po administered as single dose by LC-MS/MS method. In kind it is ADME, organism-based. Further details: dose 3 mg/kg, route oral. Particulars: in vivo.
Series [16] can be described thus: Cmax in F344 rat at 1 mg/kg, po administered as single dose by LC-MS/MS method. In kind it is ADME, organism-based. On the set-up: dose 1 mg/kg, route oral. To be noted: in vivo. In outline: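 Fasted male F344 rats (146–185 g) and cynomolgus monkeys (3.48–4.29 kg), n = 4 each, received a single oral dose; monkeys had 2-week washouts. Plasma sampled up to 48 h, stored at […], assayed by LC-MS/MS with a deuterated internal standard. Cmax taken from observed data by noncompartmental analysis; mean ± S.D. (n = 3 or 4).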

Series [17] in a line: Tmax in cynomolgus monkey at 3 mg/kg, po administered as single dose by LC-MS/MS method. It is filed as ADME, organism-based, Macaca fascicularis. Particulars: in vivo. Further details: dose 3 mg/kg, route oral. In outline:
as §3

A short description of series [18]: AUC (0 to infinity) in cynomolgus monkey at 1 mg/kg, iv administered as single dose by LC-MS/MS method. It is filed as ADME, organism-based, Macaca fascicularis. Further details: time infinity, dose 1 mg/kg, route intravenous. To be noted: plasma. In outline: as §2
Series [19] is described as follows: Clearance in F344 rat at 0.3 mg/kg, iv administered as single dose by LC-MS/MS method. In kind it is ADME, organism-based. Further details: dose 0.3 mg/kg, route intravenous. Particulars: in vivo. Summed up:
(§4)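 Fasted male F344 rats (146–185 g) and male cynomolgus monkeys (3.48–4.29 kg), n = 4 each, received a single iv dose; monkeys had 2-week washouts between doses. Blood was sampled up to 48 h and plasma stored at […]. Plasma parent was quantified by LC-MS/MS with a deuterated internal standard. CL = dose/AUC0–inf by noncompartmental analysis; mean ± S.D.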

Series [20] can be described thus: Clearance in F344 rat at 3 mg/kg, iv administered as single dose by LC-MS/MS method. It is filed as ADME, organism-based. Further details: dose 3 mg/kg, route intravenous. Particulars: in vivo. Summed up:
as §4

Series [21] in a line: Volume of distribution at steady state in F344 rat at 1 mg/kg, iv administered as single dose by LC-MS/MS method. In kind it is ADME, organism-based. To be noted: in vivo, read-out: Vdss. Further details: dose 1 mg/kg, route intravenous. In outline: as §3
Series [22] can be described thus: Volume of distribution at steady state in F344 rat at 3 mg/kg, iv administered as single dose by LC-MS/MS method. In kind it is ADME, organism-based. On the set-up: dose 3 mg/kg, route intravenous. Particulars: in vivo, read-out: Vdss. Summed up: as §3
Series [23] is described as follows: Volume of distribution at steady state in cynomolgus monkey at 0.3 mg/kg, iv administered as single dose by LC-MS/MS method. It is filed as ADME, organism-based, Macaca fascicularis. On the set-up: dose 0.3 mg/kg, route intravenous. Particulars: in vivo, read-out: Vdss. Summed up:
as §3

The nature of series [24]: Tmax in cynomolgus monkey at 0.3 mg/kg, po administered as single dose by LC-MS/MS method. In kind it is ADME, organism-based, Macaca fascicularis. On the set-up: dose 0.3 mg/kg, route oral. To be noted: in vivo. Summed up: as §3
Series [25] is described as follows: AUC (0 to infinity) in F344 rat at 0.3 mg/kg, iv administered as single dose by LC-MS/MS method. On the set-up: time infinity, dose 0.3 mg/kg, route intravenous. To be noted: plasma. In kind it is ADME, organism-based. In outline: as §2
A short description of series [26]: AUC (0 to infinity) in cynomolgus monkey at 1 mg/kg, po administered as single dose by LC-MS/MS method. In kind it is ADME, organism-based, Macaca fascicularis. Further details: dose 1 mg/kg, route oral, time infinity. Particulars: plasma. Summed up: as §2
A short description of series [27]: AUClast in cynomolgus monkey at 3 mg/kg, po administered as single dose by LC-MS/MS method. In kind it is ADME, organism-based, Macaca fascicularis. On the set-up: time 0 - last, dose 3 mg/kg, route oral. Particulars: plasma. Summed up:
as §2

SMILES strings stand for the structures.

In the case of `C[C@H]1O[C@@H](O[C@H]2[C@H](O)[C@@H](O)[C@@H](O[14C@H]3[14C@H](O)[14CH2]N[14C@@H]3[14CH2]O)O[C@@H]2CO)[C@H](O)[C@@H](O)[C@@H]1O`, the Drug excretion is given as 17.82% in [1]; 0.46% in [2]; 81.13% in [3]; 4.54% in series [4]; 78.5% in [5]; 83.8% in series [6]. Moreover, the Drug excretion in series [7] is recorded as 88.13%. For the same compound, the Drug metabolism result in series [8] and in [9] was “metabolite_detected” each time.

With `C[C@H]1O[C@@H](O[C@H]2[C@H](O)[C@@H](O)[C@@H](O[C@H]3[C@H](O)CN[C@@H]3CO)O[C@@H]2CO)[C@H](O)[C@@H](O)[C@@H]1O`, the AUC(0-inf) in series [10] was 894 ng·h/mL; in [18] it was 5890 ng·h/mL; in [25], 1870 ng·h/mL; in series [26], 57.9 ng·h/mL. For the same compound, the half-life in series [11] was 2.12 h; in series [14], 21.4 h. Further, the bioavailability in series [12] stood at 2.33%. Also, the AUC(0-t) in series [13] worked out at 18100 ng·h/mL; in series [27], 186 ng·h/mL. Moreover, the highest concentration (Cmax) worked out at 113 ng/mL in series [15] and 45.5 ng/mL in [16]. The time of peak concentration (Tmax) in [17] and in [24] was 1.75 h each time. The clearance turned out to be 2.73 mL/min/kg in series [19] and 2.67 mL/min/kg in series [20]. Further, the Vd in series [21] amounted to 0.237 L/kg; in series [22] it was 0.219 L/kg; in series [23], 0.233 L/kg.
